Test results reported in PMC11403393 (RSC Advances, 2024).

Target: α-glucosidase (Saccharomyces cerevisiae, UniProt P53341)
Experiment: Kinetic study of α-glucosidase inhibition
Assay type: biochemical
In short: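 Yeast α-glucosidase (0.02 U per well) in 50 mM sodium phosphate, pH 7.0, preincubated with test compound (1.50, 4.00, 8.00 μM, or none) at 37 °C for 15 min. p-Nitrophenyl α-D-glucopyranoside added at 0.1, 0.2, 0.4 or 0.8 mM. A400 followed continuously for 30 min, in triplicate. Analysed by Lineweaver–Burk plot, replot of its slopes against inhibitor concentration, and Dixon plot.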

Sequence of α-glucosidase (P53341 whole entry): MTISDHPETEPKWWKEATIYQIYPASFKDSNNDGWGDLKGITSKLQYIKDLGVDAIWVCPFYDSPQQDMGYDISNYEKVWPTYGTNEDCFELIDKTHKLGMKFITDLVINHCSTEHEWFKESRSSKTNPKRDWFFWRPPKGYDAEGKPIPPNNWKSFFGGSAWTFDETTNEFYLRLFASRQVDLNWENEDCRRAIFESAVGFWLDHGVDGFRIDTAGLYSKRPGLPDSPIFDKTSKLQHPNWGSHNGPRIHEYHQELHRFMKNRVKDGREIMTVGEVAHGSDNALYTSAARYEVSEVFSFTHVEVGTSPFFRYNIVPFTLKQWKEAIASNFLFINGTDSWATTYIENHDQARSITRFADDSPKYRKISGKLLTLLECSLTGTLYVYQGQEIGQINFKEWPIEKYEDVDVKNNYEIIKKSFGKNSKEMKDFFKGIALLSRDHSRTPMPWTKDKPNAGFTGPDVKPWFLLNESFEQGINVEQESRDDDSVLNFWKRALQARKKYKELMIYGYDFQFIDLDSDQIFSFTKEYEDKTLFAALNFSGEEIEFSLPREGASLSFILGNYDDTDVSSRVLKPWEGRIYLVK

## O=C(Nc1cccc(Cl)c1)Nc1ccccc1N=Cc1cc(Cl)ccc1O [Compound 5h, 1-(2-{[(5-Chloro-2-hydroxybenzylidene)amino]}phenyl)-3-(3-chlorophenyl)urea]
  Effect on Km of the enzyme: increases Km
  Effect on Vmax of the enzyme: remains constant
  Mode (type) of inhibition: competitive mode of inhibition
